According to PMC3529859 (Leukemia, 2012):

Tests used:
Format in all cases: cell-based, human
[1] = test system: KIT D816V+ primary bone marrow mast cells; settings: 1 µM (1000 nM); 7 d; SCF 100 ng/ml; KIT D816V-positive patients n=5
In short: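 Bone marrow mononuclear cells from patients with systemic mastocytosis (WHO criteria, IRB-approved protocol, informed consent), with KIT D816V status determined by PCR/RFLP. Cells were incubated with test compound at 0, 100 or 1000 nM in 0.1% DMSO for 7 d with SCF (100 ng/ml), then mast cell viability was assessed.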

[2] = test system: SCF-enhanced degranulation of primary HuMCs; assay: SCF-enhanced degranulation of HuMCs; settings: Ag 0.1 ng/ml + SCF 10 ng/ml; up to 1000 nM
[3] = test system: FcεRI-mediated degranulation of primary HuMCs; assay: FcεRI-mediated degranulation of HuMCs; settings: Ag 1 ng/ml; inhibition observed only at 1000 nM

| SMILES | reduction in the viability of mast cells [1] [%] | effect on SCF-enhanced degranulation [2] | effect on FcεRI mediated mast cell degranulation [3] |
| --- | --- | --- | --- |
| CO[C@@H]1[C@H](N(C)C(=O)c2ccccc2)C[C@H]2O[C@]1(C)n1c3ccccc3c3c4c(c5c6ccccc6n2c5c31)C(=O)NC4 [PKC 412] | 88 |  |  |
| Cc1ccc(NC(=O)c2ccc(CN3CCN(C)CC3)cc2)cc1Nc1nccc(-c2cccnc2)n1 [imatinib] |  | inhibited SCF-enhanced degranulation at the highest concentration | minimal effects |
